Tests used:
[1] = Effective concentration required to inhibit HIV-1 induced cytopathicity in CEM cell culture by 50%.
[2] = Effective concentration required to inhibit HIV-1 induced cytopathicity in MT-4 cell culture by 50%.
[3] = target: T1, Reverse transcriptase/RNaseH (Human immunodeficiency virus 1, UniProt Q72547); assay: Effective concentration required to inhibit HIV-1 induced cytopathicity in CEM cell culture by 50%.
Outline: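 CEM cells at 4 × 10⁵/mL infected with HIV-1 or HIV-2 at ~100 CCID₅₀ per mL, mixed 1:1 with compound dilutions. Giant cell formation scored microscopically after 4 days. EC₅₀ is the concentration inhibiting virus-induced cytopathicity by 50%.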

[4] = target: T1, Reverse transcriptase/RNaseH; assay: Effective concentration required to inhibit HIV-1 induced cytopathicity in MT-4 cell culture by 50%.
Outline: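 MT-4 cells at 3 × 10⁵/mL infected with HIV-1 or HIV-2 at ~100 CCID₅₀ per mL, mixed 1:1 with compound dilutions. Cytopathicity read by trypan blue dye exclusion after 5 days. EC₅₀ is the concentration giving 50% protection against the virus-induced loss of cell viability.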

Cc1cn(C2OC(CO[Si](C)(C)C(C)(C)C)C3(OS(=O)(=O)C(c4ccccc4)=C3N)C2O[Si](C)(C)C(C)(C)C)c(=O)[nH]c1=O (configuration not stated)
EC50 [1]: 2500 nM
EC50 [2]: 6700 nM

Cc1cn([C@@H]2O[C@H](CO[Si](C)(C)C(C)(C)C)[C@@]3(OS(=O)(=O)C(I)=C3N)[C@H]2O[Si](C)(C)C(C)(C)C)c(=O)[nH]c1=O [1-[(5R,6R,8R,9R)-4-amino-9-(tert-butyl-dimethyl-silanyloxy)-6-(tert-butyl-dimethyl-silanyloxymethyl)-3-iodo-2,2-dioxo-1,7-dioxa-2lambda*6*-thia-spiro[4.4]non-3-en-8-yl]-5-methyl-1H-pyrimidine-2,4-dione]
EC50 [1]: 60 nM
EC50 [2]: 120 nM

COC(=O)CC=C1C(=N)C2(OS1(=O)=O)C(CO[Si](C)(C)C(C)(C)C)OC(n1cc(C)c(=O)n(C)c1=O)C2O[Si](C)(C)C(C)(C)C (configuration not stated)
EC50 [3]: 980 nM
EC50 [4]: 2900 nM

CNC1=C(C)S(=O)(=O)OC12C(CO[Si](C)(C)C(C)(C)C)OC(n1cc(C)c(=O)n(C)c1=O)C2O[Si](C)(C)C(C)(C)C (configuration not stated)
EC50 [1]: > 100000 nM
EC50 [2]: > 250000 nM

Cc1cn(C2OC(CO[Si](C)(C)C(C)(C)C)C3(OS(=O)(=O)C(c4ccsc4)=C3N)C2O[Si](C)(C)C(C)(C)C)c(=O)n(C)c1=O (configuration not stated)
EC50 [2]: 2300 nM

Cc1cn(C2OC(CO[Si](C)(C)C(C)(C)C)C3(OS(=O)(=O)C(c4ccccc4)=C3N)C2O[Si](C)(C)C(C)(C)C)c(=O)n(C)c1=O (configuration not stated)
EC50 [2]: 1700 nM

Cc1cn(C2OC(CO[Si](C)(C)C(C)(C)C)C3(OS(=O)(=O)C(Br)=C3N)C2O[Si](C)(C)C(C)(C)C)c(=O)[nH]c1=O (configuration not stated)
EC50 [1]: 850 nM
EC50 [2]: 930 nM

CC=C1C(=N)C2(OS1(=O)=O)C(CO[Si](C)(C)C(C)(C)C)OC(n1cc(C)c(=O)[nH]c1=O)C2O[Si](C)(C)C(C)(C)C (configuration not stated)
EC50 [3]: 4000 nM
EC50 [4]: 3200 nM

Cc1cn(C2OC(CO[Si](C)(C)C(C)(C)C)C3(OS(=O)(=O)C=C3N)C2O[Si](C)(C)C(C)(C)C)c(=O)n(C)c1=O (configuration not stated)
EC50 [1]: 40 nM

Cc1cn([C@@H]2O[C@H](CO[Si](C)(C)C(C)(C)C)[C@@]3(OS(=O)(=O)C(=CCCO)C3=N)[C@H]2O[Si](C)(C)C(C)(C)C)c(=O)[nH]c1=O [1-[(5R,6R,8R,9R)-4-amino-9-(tert-butyl-dimethyl-silanyloxy)-6-(tert-butyl-dimethyl-silanyloxymethyl)-3-(3-hydroxy-propenyl)-2,2-dioxo-1,7-dioxa-2lambda*6*-thia-spiro[4.4]non-3-en-8-yl]-5-methyl-1H-pyrimidine-2,4-dione]
EC50 [4]: 6600 nM

CCOC(=O)CC=C1C(=N)C2(OS1(=O)=O)C(CO[Si](C)(C)C(C)(C)C)OC(n1cc(C)c(=O)[nH]c1=O)C2O[Si](C)(C)C(C)(C)C (configuration not stated)
EC50 [3]: 3500 nM
EC50 [4]: 10000 nM

Cc1cn(C2OC(CO[Si](C)(C)C(C)(C)C)C3(OS(=O)(=O)C(I)=C3N)C2O[Si](C)(C)C(C)(C)C)c(=O)n(C)c1=O (configuration not stated)
EC50 [2]: 110 nM

COC(=O)CC=C1C(=N)C2(OS1(=O)=O)C(CO[Si](C)(C)C(C)(C)C)OC(n1cc(C)c(=O)[nH]c1=O)C2O[Si](C)(C)C(C)(C)C (configuration not stated)
EC50 [3]: 3000 nM
EC50 [4]: 3700 nM

CC1=C(N)C2(OS1(=O)=O)C(CO[Si](C)(C)C(C)(C)C)OC(n1cc(C)c(=O)n(C)c1=O)C2O[Si](C)(C)C(C)(C)C (configuration not stated)
EC50 [1]: 2200 nM
EC50 [2]: 250 nM

Cc1cn(C2OC(CO[Si](C)(C)C(C)(C)C)C3(OS(=O)(=O)C(=CCCO)C3=N)C2O[Si](C)(C)C(C)(C)C)c(=O)n(C)c1=O (configuration not stated)
EC50 [3]: 2800 nM
EC50 [4]: 5900 nM

CC=C1C(=N)C2(OS1(=O)=O)C(CO)OC(n1cc(C)c(=O)[nH]c1=O)C2O[Si](C)(C)C(C)(C)C (configuration not stated)
EC50 [3]: 15000 nM
EC50 [4]: 23000 nM
